ChEMBL document CHEMBL4145591, “Phenotypic Screening To Discover Novel Chemical Series as Efficient Antihemorrhagic Agents” (ACS Med Chem Lett, 2018)
Active and inactive are the calls of the source. The calls are words filed in the database; no cut-off is given here.

What was measured:
Stromelysin-1 = Stromelysin-1 (Homo sapiens, UniProt P08254); assay: Inhibition of MMP3 (unknown origin) using fluorescently-labeled substrate measured every min for 1 min
Stromelysin-2 = Stromelysin-2 (Homo sapiens, UniProt P09238); assay: Inhibition of MMP10 (unknown origin) using fluorescently-labeled substrate measured every min for 1 min
[1] = Cytotoxicity against human THLE2 cells assessed as decrease in cell viability after 72 hrs by luminescence assay; type: cell-based; conditions: THLE-2 cells, read-out: LC50
Method in brief: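 Healthy human hepatic THLE-2 line; compounds incubated with cells for 72 hours, then viability measured. Cytotoxicity reported as LC50.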

[2] = Therapeutic index, ratio of LC50 for human THLE2 cells to EC50 for antifibrinolytic activity in human whole blood; type: toxicity
Method in brief: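 THLE-2 healthy hepatic cells were exposed to compound for 72 hours and cell viability was read to give LC50. Antifibrinolytic EC50 came from thromboelastography in triplicate or duplicate. The index is LC50 relative to EC50, expressed in log units.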

[3] = Solubility of the compound in saline solution at 10 mM; type: physicochemical; conditions: buffer, 10000 µM
Mus musculus [4] = assay: Antifibrinolytic activity in tPA-induced C57Bl6 mouse hyperfibrinolytic tail bleeding model assessed as bleeding time at 1 mg/kg, iv administered for 5 mins post tPA challenge for 5 mins measured up to 30 mins by spectrophotometric method (reference value: 29.28 +/- 0.4 min); type: functional
[5] = molecular target: Tissue-type plasminogen activator (Homo sapiens) (UniProt P00750); assay: Effect on tPA (unknown origin) activity at 0.01 to 10 uM incubated for 15 mins
[6] = molecular target: Prothrombin (Homo sapiens) (UniProt P00734); assay: Effect on human plasma thrombin activity at 0.01 to 10 uM using S2238 as substrate incubated for 15 mins followed by substrate addition measured after 30 mins
Homo sapiens = species on record: Homo sapiens; assay: Effect on plasminogen/tPA (unknown origin) activity assessed as plasmin generation at 0.01 to 10 uM using S2251 as substrate incubated for 15 mins followed by substrate addition measured after 30 mins
[7] = molecular target: T1, Matrilysin (Homo sapiens) (UniProt P09237); assay: Inhibition of recombinant human MMP7 at 10 uM after 45 mins by fluorescence assay
T1 sequence (whole entry): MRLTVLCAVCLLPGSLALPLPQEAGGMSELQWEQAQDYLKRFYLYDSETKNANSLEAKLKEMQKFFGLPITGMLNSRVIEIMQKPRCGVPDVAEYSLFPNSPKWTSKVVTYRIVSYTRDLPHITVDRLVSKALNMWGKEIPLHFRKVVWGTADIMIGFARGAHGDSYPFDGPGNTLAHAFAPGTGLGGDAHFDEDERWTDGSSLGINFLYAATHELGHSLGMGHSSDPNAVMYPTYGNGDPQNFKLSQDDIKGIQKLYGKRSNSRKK

[8] = molecular target: Matrix metalloproteinase-14 (Homo sapiens) (UniProt P50281); assay: Inhibition of recombinant human MMP14 at 10 uM after 60 mins by fluorescence assay
Mus musculus [9] = species on record: Mus musculus; assay: Potency index, ratio of bleeding time for tranexamic acid to bleeding time for test compound in tPA-induced C57Bl6 mouse hyperfibrinolytic tail bleeding model; type: functional

Stromelysin-2, sequence (P09238 whole entry): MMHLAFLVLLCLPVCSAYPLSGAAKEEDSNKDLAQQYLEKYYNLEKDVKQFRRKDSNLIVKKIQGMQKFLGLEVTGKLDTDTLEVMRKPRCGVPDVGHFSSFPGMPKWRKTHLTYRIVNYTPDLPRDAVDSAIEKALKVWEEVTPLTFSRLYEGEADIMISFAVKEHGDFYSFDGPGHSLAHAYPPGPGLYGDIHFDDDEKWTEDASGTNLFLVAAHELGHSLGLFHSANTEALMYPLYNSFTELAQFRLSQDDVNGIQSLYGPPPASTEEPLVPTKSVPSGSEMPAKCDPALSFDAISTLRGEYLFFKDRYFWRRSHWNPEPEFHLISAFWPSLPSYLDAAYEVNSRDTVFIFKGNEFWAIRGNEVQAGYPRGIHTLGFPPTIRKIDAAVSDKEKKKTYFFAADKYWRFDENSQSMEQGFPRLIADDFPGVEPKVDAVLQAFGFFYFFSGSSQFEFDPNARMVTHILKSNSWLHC
Stromelysin-1, sequence (P08254 whole entry): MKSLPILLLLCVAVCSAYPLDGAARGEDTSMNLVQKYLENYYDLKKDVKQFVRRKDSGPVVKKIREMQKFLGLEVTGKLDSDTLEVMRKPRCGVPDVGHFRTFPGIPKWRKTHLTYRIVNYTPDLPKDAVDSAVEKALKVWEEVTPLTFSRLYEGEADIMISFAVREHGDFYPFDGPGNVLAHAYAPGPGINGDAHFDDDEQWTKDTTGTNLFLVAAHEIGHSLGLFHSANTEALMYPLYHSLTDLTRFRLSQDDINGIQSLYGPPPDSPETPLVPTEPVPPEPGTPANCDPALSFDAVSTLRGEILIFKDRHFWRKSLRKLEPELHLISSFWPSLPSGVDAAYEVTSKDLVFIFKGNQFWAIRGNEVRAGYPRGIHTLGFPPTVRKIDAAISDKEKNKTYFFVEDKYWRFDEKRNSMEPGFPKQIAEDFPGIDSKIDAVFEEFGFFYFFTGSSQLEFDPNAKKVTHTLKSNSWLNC
Tissue-type plasminogen activator (Homo sapiens), sequence (P00750 36-562 limits assumed): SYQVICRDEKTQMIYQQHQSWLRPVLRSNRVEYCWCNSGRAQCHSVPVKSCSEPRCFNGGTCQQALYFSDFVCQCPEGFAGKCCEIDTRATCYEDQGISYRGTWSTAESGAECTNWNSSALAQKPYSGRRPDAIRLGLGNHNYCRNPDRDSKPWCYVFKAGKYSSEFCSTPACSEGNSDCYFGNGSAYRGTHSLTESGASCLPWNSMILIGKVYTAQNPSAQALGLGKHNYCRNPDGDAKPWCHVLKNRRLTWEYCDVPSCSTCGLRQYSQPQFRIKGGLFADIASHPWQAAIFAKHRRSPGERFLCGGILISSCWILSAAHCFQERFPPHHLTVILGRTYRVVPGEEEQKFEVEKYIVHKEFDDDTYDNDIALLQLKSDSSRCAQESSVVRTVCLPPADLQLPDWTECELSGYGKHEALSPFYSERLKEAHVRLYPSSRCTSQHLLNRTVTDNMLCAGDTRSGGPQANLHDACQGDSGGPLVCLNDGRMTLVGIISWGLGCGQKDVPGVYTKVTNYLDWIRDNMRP

Row | SMILES | IC50 (Stromelysin-1) [µM] | IC50 (Stromelysin-2) [µM] | other results
1 | Nc1ccccc1NC(=O)C1(S(=O)(=O)c2ccc(Oc3ccc(OC(F)(F)F)cc3)cc2)CCC2(CCNCC2)C1 (stereo not drawn) | > 10 | > 10 | CC50 at 72 h [1]: 7.22 µM; log(ratio) [2]: 0.904
2 | Nc1ccc(-c2ccccc2)cc1NC(=O)C1(S(=O)(=O)c2ccc(Oc3ccc(OC(F)(F)F)cc3)cc2)CCC2(CCNCC2)C1 (stereo not drawn) | > 10 | > 10 | CC50 at 72 h [1]: 3.53 µM; log(ratio) [2]: >= 0.946
3 | CNC(=O)NC(=O)C1(S(=O)(=O)c2ccc(Oc3ccc(OC(F)(F)F)cc3)cc2)CCC2(CCNCC2)C1 (stereo not drawn) | > 10 | > 10 | CC50 at 72 h [1]: 16.2 µM; solubility [3]: Soluble; Time (Mus musculus [4]): 20.24 min; log(ratio) [2]: >= 1.607
4 | CCCN1CCC2(CC1)CCC(C(=O)Nc1ccccc1N)(S(=O)(=O)c1ccc(Oc3ccc(OC(F)(F)F)cc3)cc1)C2 (stereo not drawn) | > 10 | > 10 | Activity [5]: inactive; Activity [6]: inactive; Activity (Homo sapiens): inactive; CC50 at 72 h [1]: 3.94 µM; Time (Mus musculus [4]): 3.61 min; inhibition [7]: inactive; inhibition [8]: inactive; log(ratio) [2]: >= 0.993; fold change (FC) (Mus musculus [9]): 3
5 | O=C(Oc1ccccc1)C1(S(=O)(=O)c2ccc(Oc3ccc(OC(F)(F)F)cc3)cc2)CCC2(CCNCC2)C1 (stereo not drawn) | > 10 | > 10 | CC50 at 72 h [1]: 3.9 µM; log(ratio) [2]: 0.637
6 | Nc1ccccc1NC(=O)C1(S(=O)(=O)c2ccc(NC3CCCCC3)cc2)CCC2(CCNCC2)C1 (stereo not drawn) | > 10 | > 10 | CC50 at 72 h [1]: 43.8 µM; solubility [3]: Soluble; Time (Mus musculus [4]): 6.58 min; log(ratio) [2]: >= 2.039
7 | COc1ccc(N)c(NC(=O)C2(S(=O)(=O)c3ccc(Oc4ccc(OC(F)(F)F)cc4)cc3)CCC3(CCNCC3)C2)c1 (stereo not drawn) | > 10 | > 10 | 
8 | CN(C)S(=O)(=O)NC(=O)C1(S(=O)(=O)c2ccc(Oc3ccc(OC(F)(F)F)cc3)cc2)CCC2(CCNCC2)C1 (stereo not drawn) | > 10 | > 10 | 
9 | C#CCCCN1CCC2(CC1)CCC(C(=O)Nc1ccccc1N)(S(=O)(=O)c1ccc(C(=O)c3ccccc3)cc1)C2 (stereo not drawn) | > 10 | > 10 | CC50 at 72 h [1]: 43.5 µM; inhibition [7]: inactive; inhibition [8]: inactive
10 | Nc1ccc(-c2cccs2)cc1NC(=O)C1(S(=O)(=O)c2ccc(Oc3ccc(OC(F)(F)F)cc3)cc2)CCC2(CCNCC2)C1 (stereo not drawn) | > 10 | > 10 | CC50 at 72 h [1]: 2.8 µM; log(ratio) [2]: 0.493
11 | COc1ccc(S(=O)(=O)C2(C(=O)Nc3cc(-c4ccccc4)ccc3N)CCC3(CCNCC3)C2)cc1Cl (stereo not drawn) | > 10 | > 10 | 
12 | Nc1ccccc1NC(=O)C1(S(=O)(=O)c2ccccc2NC2CCCCC2)CCC2(CCNCC2)C1 (stereo not drawn) | > 10 | > 10 | solubility [3]: Soluble
13 | O=C(Nc1ccccc1O)C1(S(=O)(=O)c2ccc(Oc3ccc(OC(F)(F)F)cc3)cc2)CCC2(CCNCC2)C1 (stereo not drawn) | > 10 | > 10 | 
14 | O=C(Nc1nccs1)C1(S(=O)(=O)c2ccc(Oc3ccc(OC(F)(F)F)cc3)cc2)CCC2(CCNCC2)C1 (stereo not drawn) | > 10 | > 10 | 
15 | Cc1ccc(-c2ccc(N)c(NC(=O)C3(S(=O)(=O)c4ccc(Oc5ccc(OC(F)(F)F)cc5)cc4)CCC4(CCNCC4)C3)c2)o1 (stereo not drawn) | > 10 | > 10 | 
16 | Nc1ccc(F)cc1NC(=O)C1(S(=O)(=O)c2ccc(Oc3ccc(OC(F)(F)F)cc3)cc2)CCC2(CCNCC2)C1 (stereo not drawn) | > 10 | > 10 | 
17 | O=C1CN(C(=O)C2(S(=O)(=O)c3ccc(Oc4ccc(OC(F)(F)F)cc4)cc3)CCC3(CCNCC3)C2)CCN1 (stereo not drawn) | > 10 | > 10 | 
18 | CON(C)C(=O)C1(S(=O)(=O)c2ccc(Oc3ccc(OC(F)(F)F)cc3)cc2)CCC2(CCNCC2)C1 (stereo not drawn) | > 10 | > 10 | 
19 | O=C(OCc1ccccc1)C1(S(=O)(=O)c2ccc(Oc3ccc(OC(F)(F)F)cc3)cc2)CCC2(CCNCC2)C1 (stereo not drawn) | > 10 | > 10 | 

Continued, in another order:

Row | IC50 (Stromelysin-1) [µM] | IC50 (Stromelysin-2) [µM] | SMILES | other results
20 | > 10 | > 10 | CNC(=O)NC(=O)C1(S(=O)(=O)c2ccc(OC)c(Cl)c2)CCC2(CCNCC2)C1 (stereo not drawn) | 
21 | > 10 | > 10 | O=S(=O)(c1ccc(Oc2ccc(OC(F)(F)F)cc2)cc1)C1(CO)CCC2(CCNCC2)C1 (stereo not drawn) | 
22 | > 10 | > 10 | Nc1ccccc1NC(=O)C1(S(=O)(=O)c2ccc(Oc3ccc(OC(F)(F)F)cc3)c(Cl)c2)CCC2(CCNCC2)C1 (stereo not drawn) | 
23 | > 10 | > 10 | O=S(=O)(c1ccc(Oc2ccc(OC(F)(F)F)cc2)cc1)C1CCC2(CCNCC2)C1 (stereo not drawn) | 
24 | > 10 | > 10 | CCCN1CCC2(CC1)CCC(C(=O)NC(=O)NC)(S(=O)(=O)c1ccc(Oc3ccc(OC(F)(F)F)cc3)cc1)C2 (stereo not drawn) | 
25 | > 10 | > 10 | NC(=O)C1(S(=O)(=O)c2ccc(Oc3ccc(OC(F)(F)F)cc3)cc2)CCC2(CCNCC2)C1 (stereo not drawn) | 
26 | > 10 | > 10 | O=C(Nc1ccccn1)C1(S(=O)(=O)c2ccc(Oc3ccc(OC(F)(F)F)cc3)cc2)CCC2(CCNCC2)C1 (stereo not drawn) | 
27 | > 10 | > 10 | CNC(=O)NC(=O)C1(S(=O)(=O)c2ccc(Oc3ccc(OC)cc3)c(Cl)c2)CCC2(CCNCC2)C1 (stereo not drawn) | 
28 | > 10 | > 10 | COc1ccc(S(=O)(=O)C2(C(=O)Nc3ccccc3N)CCC3(CCNCC3)C2)cc1Cl (stereo not drawn) | 
29 | > 10 | > 10 | CS(=O)(=O)NC(=O)C1(S(=O)(=O)c2ccc(Oc3ccc(OC(F)(F)F)cc3)cc2)CCC2(CCNCC2)C1 (stereo not drawn) | 
30 | > 10 | > 10 | COC(=O)C1(S(=O)(=O)c2ccc(Oc3ccc(OC(F)(F)F)cc3)cc2)CCC2(CCNCC2)C1 (stereo not drawn) | 
31 | > 10 | > 10 | COc1ccc(Oc2ccc(S(=O)(=O)C3(C(=O)Nc4ccccc4N)CCC4(CCNCC4)C3)cc2Cl)cc1 (stereo not drawn) | 
32 | > 10 | > 10 | O=C(O)C1(S(=O)(=O)c2ccc(Oc3ccc(OC(F)(F)F)cc3)cc2)CCC2(CCNCC2)C1 (stereo not drawn) | 
